In the library only some 3.5% were active in any assay of this set; here they are far more common.
RGS4 block – RGS4 inhibitors, primary screen, cell-based, HEK293 M3R inducible RGS4, calcium flux; Regulator of G-protein signaling 4 (Homo sapiens), P49798; Fluo-4 calcium flux; active compounds read high; triggered by carbachol at its EC20; B-score at 10 µM; 0.45% of 310,000 active;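 active = B-score, a plate-corrected calcium signal, over three deviations above library mean, with baseline fluorescence within five deviations of library mean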;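 note: RGS4 expression induced by doxycycline in cells with stable M3 receptor; B-score is computed from the integrated fluorescence ratio over baseline after carbachol; higher B-score means a larger calcium signal and so more RGS4 inhibition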
Target sequence (P49798 whole entry, looked up): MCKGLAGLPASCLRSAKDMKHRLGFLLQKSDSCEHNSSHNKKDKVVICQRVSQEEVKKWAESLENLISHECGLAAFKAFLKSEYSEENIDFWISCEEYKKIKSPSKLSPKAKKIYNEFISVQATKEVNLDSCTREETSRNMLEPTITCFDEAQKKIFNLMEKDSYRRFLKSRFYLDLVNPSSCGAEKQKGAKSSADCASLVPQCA
RGS4 act – RGS4 potentiators or activators, primary screen, cell-based, HEK293 M3R inducible RGS4, calcium flux | B-score at 10 µM | carbachol calcium flux Fluo4; active compounds read low | 0.92% of 310,000 active;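 active = B-score of the integrated calcium signal more than 4 SD below the library mean, with starting fluorescence not abnormally high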;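 note: negative B-score means reduced calcium response which marks RGS4 activation or potentiation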
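Reagent: ECmax carbachol challenge; Test system: M3R-expressing HEK293 line, RGS4 induced by doxycycline; Schedule: overnight RGS4 induction, 30 min dye load 37 °C, 20 min compound RT; Detection: calcium dye Fluo4 fluorescence; Read-out: Agonist-evoked peak-minus-minimum fluorescence over baseline, integrated ratio, B score.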
MrgX1 antag – antagonists of human MrgX1 receptor, primary screen, HEK293 cells, Fluo-4 calcium flux; B-score at 10 µM; Mas-related G-protein coupled receptor member X1 (Homo sapiens), Q96LB2; AID 588676, 2011; BAM8-22 antagonism; active compounds read low; 1.3% of 310,000 active;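 active = calcium-response B-score plate-corrected more than 3 library SD below zero, starting fluorescence within 5 deviations, no agonist response on first addition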;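 note: peak minus trough fluorescence over baseline after final BAM8-22 challenge near maximal dose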
Target sequence (Q96LB2 whole entry, looked up): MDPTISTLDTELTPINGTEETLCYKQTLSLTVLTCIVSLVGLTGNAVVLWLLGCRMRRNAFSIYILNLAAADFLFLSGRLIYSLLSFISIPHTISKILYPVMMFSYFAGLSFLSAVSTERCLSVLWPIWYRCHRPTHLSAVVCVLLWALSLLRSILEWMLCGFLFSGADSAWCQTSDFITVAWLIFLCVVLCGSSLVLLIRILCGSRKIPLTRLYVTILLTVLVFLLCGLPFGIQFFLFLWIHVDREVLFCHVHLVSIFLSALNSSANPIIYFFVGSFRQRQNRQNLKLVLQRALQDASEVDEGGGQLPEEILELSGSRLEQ
MrgX1 allo act – positive allosteric modulators of MrgX1, primary screen, HEK293 cells, Fluo-4 calcium flux. Mas-related G-protein coupled receptor member X1 (Homo sapiens), Q96LB2. FDSS; active compounds read high. B-score at 10 µM. 0.63% of 310,000 active. AID 588675, 2011;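 active = plate-corrected calcium response at least 3 library SD above typical, normal starting fluorescence, not activating the receptor alone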;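 note: compound read alongside a low EC10 to EC30 dose of BAM8-22 agonist; peak minus trough fluorescence over baseline measured at the second addition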
MrgX1 agonist – agonists of human MrgX1 receptor, primary screen, HEK293 cells, Fluo-4 calcium flux. Mas-related G-protein coupled receptor member X1 (Homo sapiens), Q96LB2. Fluo-4 calcium fluorescence, agonist mode; active compounds read high. B-score at 10 µM. 0.44% of 310,000 active;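 active = calcium response B-score plate-corrected fluorescence ratio at least 3 library SD, with starting fluorescence B-score inside 5 SD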
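times = overnight plating, then 30 min 37 °C plus 30 min room-temperature dye loading | assay system = stable human MrgX1 HEK293 cell line | input = fifteen thousand cells per well | signal = kinetic calcium dye fluorescence, Fluo-4 NW | dosing = compound delivered in addition one of three | read-out = B-scored fluorescence response ratio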
MrgX1 ag confirm – MrgX1 receptor agonists, duplicate retest, confirmation, HEK293 cells, Fluo-4 calcium flux; Fluo-4 calcium fluorescence, FDSS; activation, % at 10 µM; shares compounds with MrgX1 agonist; 78% of 600 active; AID 602412, 2012;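 active = calcium signal rise, corrected for plate position, at least 3 library SD high, with starting brightness within 5 such deviations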; note: reference of the scale not given here
HEK293 Ca flux – nonspecific calcium signal in parental HEK293, confirmation, counter-screen for MrgX1 antagonist project, parental HEK293 cells, Fluo-4 calcium flux | shares compounds with MrgX1 antag | Fluo-4 calcium fluorescence, FDSS | fluorescence ratio F(max-min)/F0 at 10 µM | 2% of 4,000 active | AID 624111, 2012;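 active = duplicate-averaged calcium fluorescence ratio at least three times the standard deviation of buffer wells, a nonspecific response in parental cells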
HEK293 Ca counter – calcium response in parental HEK293 cells, primary screen, counter-screen for MrgX1 allosteric activator project, cell-based, Fluo-4 calcium flux, duplicate; shares compounds with MrgX1 antag; Fluo-4 fluorescence ratio; active compounds read high; fluorescence ratio F(max-min)/F0 at 10 µM; 0.4% of 4,000 active;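 active = calcium fluorescence ratio, averaged over duplicates, at least 3 SD of the buffer-well ratio, meaning a nonspecific response in receptor-free cells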;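 note: untransfected parental HEK293 lacking MrgX1 used as counterscreen for MrgX1 allosteric activators; fluorescence change taken during the second addition on a kinetic imager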
HEK293 Ca cntr2 – calcium response in parental HEK293 cells, primary screen, counter-screen for MrgX1 agonist project, cell-based, Fluo-4 calcium flux, duplicate, agonist mode | 8.7% of 4,000 active | fluorescence ratio F(max-min)/F0 at 10 µM | shares compounds with MrgX1 antag | Fluo-4 calcium fluorescence (FDSS); active compounds read high;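 active = calcium fluorescence ratio at least three times the spread of buffer wells, meaning a non-specific response in parental cells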
Large screens that a line does not name were inactive (follow-up assays come after a bar, where shown).

O=C(CCC1CCCC1)c1c(O)c2ccccc2oc1=O	MrgX1 agonist 87.3 | MrgX1 ag confirm 564.2% | HEK293 Ca flux inactive | HEK293 Ca counter inactive | HEK293 Ca cntr2 111
CSCC[C@H](NC(=O)N1CCn2c1nc1ccccc12)C(=O)NCc1ccccc1	none
O=C(CN1C(=O)NC2(CCCC2)C1=O)c1ccc(Cl)s1	none
Cc1ccc(CNC(=O)C2CCN(C(=O)Nc3ccc(C)cc3)CC2)cc1	none (no result: MrgX1 antag, MrgX1 allo act, MrgX1 agonist)
CC(C)(C)C(=O)Nc1cc(NC(=O)C(C)(C)C)cc(C(=O)Nc2c[nH]c(=O)[nH]c2=O)c1	none
COC(=O)c1cc(CSC(=N)N)ccc1OCCC(C)C	MrgX1 agonist 37.4 | MrgX1 ag confirm 200.1% | HEK293 Ca flux inactive | HEK293 Ca counter inactive | HEK293 Ca cntr2 inactive
COc1ccc(C(=O)NC(=S)NNC(=O)c2ccc(C)cc2)cc1	RGS4 act -7.3, MrgX1 agonist 149 | MrgX1 ag confirm 659% | HEK293 Ca flux inactive | HEK293 Ca counter inactive | HEK293 Ca cntr2 133
CC(C)Oc1ccc(C(=O)CCN2CCOCC2)cc1	MrgX1 agonist 65 | MrgX1 ag confirm inactive | HEK293 Ca flux inactive | HEK293 Ca counter inactive | HEK293 Ca cntr2 inactive
CC(C)C(OC(=O)c1nsc(Cl)c1Cl)C(=O)NCc1ccccc1 (centres undefined)	none
N#Cc1cn(Cc2ccccc2)c2ccccc12	MrgX1 agonist 30 | MrgX1 ag confirm 161% | HEK293 Ca flux inactive | HEK293 Ca counter inactive | HEK293 Ca cntr2 inactive
CCOc1c(Cl)cc(C(=O)Nc2ccccc2C(=O)O)cc1Cl	MrgX1 agonist 48 | MrgX1 ag confirm 78% | HEK293 Ca flux inactive | HEK293 Ca counter inactive | HEK293 Ca cntr2 inactive
CSc1cccc(CNC(=O)C2CCC(=O)N(CCCN3CCCC3=O)C2)c1 (centres undefined)	none
O=C(c1cc([N+](=O)[O-])ccc1N1CCOCC1)N1CCN(S(=O)(=O)c2cc(Cl)ccc2Cl)CC1	none
O=c1c2cc(Cl)ccc2nc(-c2ccc([N+](=O)[O-])cc2)n1O	MrgX1 agonist 72 | MrgX1 ag confirm 270% | HEK293 Ca flux inactive | HEK293 Ca counter inactive | HEK293 Ca cntr2 63
COc1ccc2oc3ccccc3c(=O)c2c1	none
CCCCC1CC(CSC(=N)N)OC1=O (centres undefined)	none
Cc1ccc(S(=O)(=O)Nc2cc3c4c(c2)CC(=O)N4CCC3)cc1	none
Cc1nn(C)c(C)c1CN(Cc1nc(-c2ccc(F)cc2F)oc1C)C1CC1	MrgX1 agonist 56 | MrgX1 ag confirm 254% | HEK293 Ca flux inactive | HEK293 Ca counter inactive | HEK293 Ca cntr2 49
O=C(CSc1ncnc2ccccc12)c1cccs1	MrgX1 agonist 29 | MrgX1 ag confirm inactive | HEK293 Ca flux inactive | HEK293 Ca counter inactive | HEK293 Ca cntr2 inactive
CCc1cccc(C)c1NC(=O)Cn1nc(C)n2cccc2c1=O	none
COc1ccc(CC(=O)Nc2ccccc2-c2ccccc2)cc1OC	none
O=C(O)C(c1ccccc1)C(c1ccccc1)c1ccccc1 (centres undefined)	none
Cc1ccc(C(=O)NC(=S)NNC(=O)c2ccccc2[N+](=O)[O-])cc1	MrgX1 agonist 76.6 | MrgX1 ag confirm 412.7% | HEK293 Ca flux inactive | HEK293 Ca counter inactive | HEK293 Ca cntr2 78.3
CN(Cc1ccccc1)C(=O)C1CCN(S(=O)(=O)c2ccc3nc4c(c(C(=O)O)c3c2)CCCC4)CC1	none
CCCc1nc2c(s1)CCc1onc(-c3ccc(Cl)cc3)c1-2	none
Cc1ccc(-c2cc(NC(=O)CCl)n(-c3ccccc3)n2)cc1	MrgX1 agonist 35 | MrgX1 ag confirm 150% | HEK293 Ca flux inactive | HEK293 Ca counter inactive | HEK293 Ca cntr2 inactive
CCCOc1ccc(C(=O)NNC(=S)NC(=O)c2ccco2)cc1	MrgX1 agonist 146 | MrgX1 ag confirm 661% | HEK293 Ca flux inactive | HEK293 Ca counter inactive | HEK293 Ca cntr2 127
N#CC1=C(N)Oc2cc(O)ccc2C1c1cccs1 (centres undefined)	MrgX1 agonist 29 | MrgX1 ag confirm inactive | HEK293 Ca flux inactive | HEK293 Ca counter inactive | HEK293 Ca cntr2 inactive
Cc1ccccc1OCC(=O)NNC(=S)NC(=O)c1ccco1	MrgX1 agonist 71 | MrgX1 ag confirm 326.5% | HEK293 Ca flux inactive | HEK293 Ca counter inactive | HEK293 Ca cntr2 62.5
O/C(=C\c1ccc2ccccc2n1)c1ccncc1	MrgX1 agonist 64 | MrgX1 ag confirm 355% | HEK293 Ca flux inactive | HEK293 Ca counter inactive | HEK293 Ca cntr2 127
CCCCC(=O)NNC(=S)NC(=O)c1ccc(C)cc1	MrgX1 agonist 150 | MrgX1 ag confirm 712% | HEK293 Ca flux inactive | HEK293 Ca counter inactive | HEK293 Ca cntr2 159
Cc1ccccc1C(=O)c1cccn1CC(=O)NCc1cccc(Cl)c1	none
CC(C)Cc1csc(NC(=O)c2ccc(Cl)cc2)c1C(=O)O	MrgX1 agonist 37 | MrgX1 ag confirm 224% | HEK293 Ca flux inactive | HEK293 Ca counter inactive | HEK293 Ca cntr2 52
NCC(c1ccccc1)c1c[nH]c2ccccc12 (centres undefined)	none
O=C(CNCC1(N2CCOCC2)CCCCC1)Nc1ccc(Cl)cc1	MrgX1 agonist 74 | MrgX1 ag confirm inactive | HEK293 Ca flux inactive | HEK293 Ca counter inactive | HEK293 Ca cntr2 inactive
CCOC(=O)Cc1csc(NC(=O)c2ccc(Cl)s2)n1	MrgX1 agonist 31.4 | MrgX1 ag confirm 112.3% | HEK293 Ca flux inactive | HEK293 Ca counter inactive | HEK293 Ca cntr2 inactive
COc1ccc(F)cc1S(=O)(=O)NCc1ccccc1	none
N#CCn1c(CCl)nc2ccccc2c1=O	MrgX1 agonist 42 | MrgX1 ag confirm 198% | HEK293 Ca flux inactive | HEK293 Ca counter inactive | HEK293 Ca cntr2 inactive
Nc1ncnc2c1ncn2[C@@H]1O[C@H](CO)C[C@@H]1O	none
CN(C)/C=C(\C#N)c1nc2ccccc2[nH]1	none
O=C(O)CCC(=O)N1CCc2cc(S(=O)(=O)NCc3ccc(Cl)cc3)ccc21	none
